Active and inactive are the calls of the source.
Columns and labels:
[1] = system: Panel CNS (Carcinoma cell lines); assay: Antiproliferative activity against human CNS cancer cells assessed as reduction in cell viability measured after 24 to 48 hrs by XTT assay; type: functional; details: time 24-48 hrs; for CC50: read-out: LC50 (the source's name)
CCRF-CEM [2] = assay: Antiproliferative activity against human CCRF-CEM cells assessed as inhibition of cell growth at 10 uM measured after 24 to 48 hrs by XTT assay; type: functional; details: time 24-48 hrs, read-out: GI
In short: (§1)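 NCI60 panel screen by the NCI Developmental Therapeutics Program: single dose of 10 µM first; compounds meeting inhibition criteria retested at five 10-fold dilutions, 100 µM to 0.01 µM; GI50, TGI and LC50 derived.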

[3] = Antiproliferative activity against human leukemia cells assessed as reduction in cell viability measured after 24 to 48 hrs by XTT assay; type: functional; details: Panel leukemia (Carcinoma cell lines), time 24-48 hrs; for CC50: read-out: LC50 (the source's name)
[4] = Antiproliferative against human melanoma cells assessed as reduction in cell growth incubated for 24 to 48 hrs by XTT assay; type: functional; details: Panel melanoma (Carcinoma cell lines), time 24-48 hrs; for CC50: read-out: LC50 (the source's name); in short: as §1
[5] = Antiproliferative activity against human NSC lung cancer cells assessed as reduction in cell viability measured after 24 to 48 hrs by XTT assay; type: functional; details: Non-small cell lung cancer cell line, time 24-48 hrs; for CC50: read-out: LC50 (the source's name)
[6] = Antiproliferative against human breast cancer cells assessed as reduction in cell growth incubated for 24 to 48 hrs by XTT assay; type: functional, Panel breast (Carcinoma cell lines); details: Breast carcinoma cell, time 24-48 hrs; in short: as §1
HeLa [7] = assay: Induction of cell cycle arrest in human HeLa cells assessed as accumulation of cells at G0/G1 phase at 5 uM incubated for 48 hrs by 7-AAD staining based flow cytometry analysis (reference value: 65%); type: functional
In short: (§2)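 HeLa seeded at 50% confluence, treated after 24 h with 5 or 10 µM for 24 or 48 h. Adherent plus floating cells fixed in ice-cold 70% ethanol overnight at -20 °C, stained with 7-AAD 20 min at room temperature; 20000 events per sample by flow cytometry; phase percentages compared with control.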

[8] = Antiproliferative against human renal cancer cells assessed as reduction in cell growth incubated for 24 to 48 hrs by XTT assay; type: functional; details: Panel renal (Carcinoma cell lines), time 24-48 hrs; in short: as §1
[9] = system: Panel CNS (Carcinoma cell lines); assay: Antiproliferative activity against human CNS cancer cells assessed as lethality measured after 24 to 48 hrs by XTT assay; type: functional; details: time 24-48 hrs
In short: (§3)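 NCI60 screen run by the NCI Developmental Therapeutics Program. A single 10 µM dose was first tested across the full 60-cell-line panel. Compounds meeting the inhibition selection criteria were then retested at five 10-fold dilutions from 100 µM to 0.01 µM. GI50, TGI and LC50 were reported as molar concentrations for each tumour-type group.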

HeLa [10] = assay: Antiproliferative activity against human HeLa cells assessed as reduction in cell viability measured after 48 hrs by XTT assay; type: functional, cell-based
In short: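 HeLa (DMEM, 10% FBS, 37 °C, 5% CO2) seeded 1500 cells/well, treated 24 h later at 0.1–5 µM for 24 and 48 h; DMSO vehicle as control. XTT reagent 4 h at 37 °C, absorbance at 490 nm; IC50 calculated from viability; more than three independent experiments, each in triplicate.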

A549 = assay: Antiproliferative activity against human A549 cells assessed as reduction in cell growth at 4 to 16 uM incubated for 72 hrs in presence of extrusion-pump inhibitor, SS26 by CellTox based fluorescence analysis; type: functional; details: dose 4-16 µM
In short: (§4)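 A498, A-704, A549 and HT1197 cells (DMEM high glucose, 10% FBS, 37 °C, 5% CO2) plated 500/well with SiR-DNA 0.5 µM and CellTox Green 0.8x, treated next day at 1, 2, 4, 8, 16 µM alone or with EPI SS26 at fixed 1 µM, 0.3% DMSO. Nuclei and dead cells imaged at 0, 24, 48, 72 h; percentage growth calculated; three technical replicates.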

Sus scrofa [11] = species: Sus scrofa; assay: Inhibition of pig tubulin polymerization measuring every 20 sec for 30 mins by fluorescence based analysis
Tubulin (Homo sapiens) [12] = target: T1, Tubulin (Homo sapiens) (UniProt P68371+Q9H4B7+P0DPH7+P68366+Q13509+Q71U36+P04350+Q3ZCM7+P07437+P68363+Q9BQE3+Q6PEY2+Q13885+Q9BVA1+Q9BUF5); assay: Disruption of microtubules in human HeLa cells assessed as beta-tubulin disassembly at 50 to 500 nM incubated for 24 hrs by high-content confocal microscopy; type: cell-based; details: dose 50-500 nM
In short: (§5)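 HeLa treated 24 h at 10, 25, 50, 100 and 500 nM, stained for β-tubulin and nuclei (DAPI), imaged by high-content confocal microscopy; tubulin disassembly and cell dimension compared with controls.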

HeLa [13] = assay: Induction of cell cycle arrest in human HeLa cells assessed as accumulation of cells at G0/G1 phase at 10 uM incubated for 48 hrs by 7-AAD staining based flow cytometry analysis (reference value: 65%); type: functional; in short: as §2
[14] = Antiproliferative activity against human colon cancer cells assessed as reduction in cell viability measured after 24 to 48 hrs by XTT assay; type: functional, Panel colon (Carcinoma cell lines); details: Colon carcinoma cell, time 24-48 hrs
HeLa [15] = assay: Induction of cell cycle arrest in human HeLa cells assessed as accumulation of cells at G0/G1 phase at 10 uM incubated for 24 hrs by 7-AAD staining based flow cytometry analysis (reference value: 65%); type: functional; in short: as §2
HeLa [16] = assay: Induction of cell cycle arrest in human HeLa cells assessed as accumulation of cells at G2/M phase at 10 uM incubated for 48 hrs by 7-AAD staining based flow cytometry analysis (reference value: 30%); type: functional; in short: as §2
Sus scrofa [17] = species: Sus scrofa; assay: Displacement of colchicine from pig tubulin assessed as reduction in colchicine effectiveness on tubulin assembly measured every 20 secs for 30 mins by fluorescence based analysis
[18] = system: Panel NCI-60 (60 carcinoma cell lines); assay: Antiproliferative against human NCI-60 cells assessed as reduction in cell growth incubated for 24 to 48 hrs by XTT assay; type: functional; details: time 24-48 hrs; in short: as §1
[19] = Antiproliferative against human prostate cancer cells assessed as reduction in cell growth incubated for 24 to 48 hrs by XTT assay; type: functional; details: Panel prostate (Carcinoma cell lines), time 24-48 hrs; in short: as §1
HT1197 = assay: Antiproliferative activity against human HT1197 cells assessed as reduction in cell growth at 4 to 16 uM incubated for 72 hrs in presence of extrusion-pump inhibitor, SS26 by CellTox based fluorescence analysis; type: functional; details: dose 4-16 µM; in short: as §4
HeLa [20] = assay: Induction of cell cycle arrest in human HeLa cells assessed as accumulation of cells at G2/M phase at 10 uM incubated for 24 hrs by 7-AAD staining based flow cytometry analysis (reference value: 30%); type: functional; in short: as §2
A704 = assay: Antiproliferative activity against human A704 cells assessed as reduction in cell growth at 4 to 16 uM incubated for 48 to 72 hrs in presence of extrusion-pump inhibitor, SS26 by CellTox based fluorescence analysis; type: functional; details: dose 4-16 µM, time 48-72 hrs; in short: as §4
HeLa [21] = assay: Induction of cell cycle arrest in human HeLa cells assessed as accumulation of cells at S phase at 10 uM incubated for 24 hrs by 7-AAD staining based flow cytometry analysis (reference value: 5%); type: functional; in short: as §2
HeLa [22] = assay: Induction of cell cycle arrest in human HeLa cells assessed as accumulation of cells at G0/G1 phase at 5 uM incubated for 24 hrs by 7-AAD staining based flow cytometry analysis (reference value: 65%); type: functional; in short: as §2
HeLa [23] = assay: Induction of cell cycle arrest in human HeLa cells assessed as accumulation of cells at G2/M phase at 5 uM incubated for 48 hrs by 7-AAD staining based flow cytometry analysis (reference value: 30%); type: functional; in short: as §2
U-251 = assay: Antiproliferative activity against human U-251 cells assessed as lethality measured after 24 to 48 hrs by XTT assay; type: functional; details: time 24-48 hrs; in short: as §3
A498 = assay: Antiproliferative activity against human A498 cells assessed as reduction in cell growth at 4 to 16 uM incubated for 72 hrs in presence of extrusion-pump inhibitor, SS26 by CellTox based fluorescence analysis; type: functional; details: dose 4-16 µM; in short: as §4
HeLa [24] = assay: Induction of incomplete cytokinesis with increased cell dimension in human HeLa cells at 0.3 uM measured after 48 hrs by fluorescence microscopy; type: functional, cell-based
HeLa [25] = assay: Induction of cell cycle arrest in human HeLa cells assessed as accumulation of cells at G2/M phase at 5 uM incubated for 24 hrs by 7-AAD staining based flow cytometry analysis (reference value: 30%); type: functional; in short: as §2
HeLa [26] = assay: Induction of cell cycle arrest in human HeLa cells assessed as accumulation of cells at S phase at 5 uM incubated for 48 hrs by 7-AAD staining based flow cytometry analysis (reference value: 5%); type: functional; in short: as §2
HeLa [27] = assay: Induction of cell cycle arrest in human HeLa cells assessed as accumulation of cells at S phase at 5 uM incubated for 24 hrs by 7-AAD staining based flow cytometry analysis (reference value: 5%); type: functional; in short: as §2
NCI-H522 = assay: Antiproliferative activity against human NCI-H522 cells assessed as reduction in cell growth at […] measured after 24 to 48 hrs by XTT assay; type: functional; details: time 24-48 hrs, read-out: GI; in short: as §1
HeLa [28] = assay: Induction of cell cycle arrest in human HeLa cells assessed as accumulation of cells at S phase at 10 uM incubated for 48 hrs by 7-AAD staining based flow cytometry analysis (reference value: 5%); type: functional; in short: as §2
[29] = Antiproliferative against human ovarian cancer cells assessed as reduction in cell growth incubated for 24 to 48 hrs by XTT assay; type: functional, Panel ovarian (Carcinoma cell lines); details: Ovarian carcinoma cell, time 24-48 hrs; in short: as §1
Tubulin (Homo sapiens) [30] = target: T1, Tubulin (Homo sapiens); assay: Disruption of microtubules in human HeLa cells assessed as increase in cytoplasmic dimensions at 50 nM incubated for 24 hrs by high-content confocal microscopy relative to control; type: cell-based; in short: as §5
CCRF-CEM [31] = assay: Antiproliferative activity against human CCRF-CEM cells assessed as inhibition of cell proliferation measured after 96 hrs by MTT assay; type: functional, cell-based
[32] = read-out: LC50 (the source's name)

N#C/C(=C\c1cccc2cnccc12)n1nnc2ccccc21
GI50 [1]: 184 nM | TGI [1]: ≥ 3610 nM | CC50 [1]: > 100000 nM | inhibition of growth at 10 µM (CCRF-CEM [2]): 100% | GI50 [3]: 253 nM | TGI [3]: ≥ 24300 nM | CC50 [3]: > 100000 nM | GI50 [4]: 2040 nM | TGI [4]: > 100000 nM | CC50 [4]: > 100000 nM | GI50 [5]: 532 nM | TGI [5]: ≥ 5130 nM | CC50 [5]: > 100000 nM | GI50 [6]: 557 nM | LC50 [6]: > 100000 nM | TGI [6]: ≥ 2840 nM

Cc1ccc(/C=C(\C#N)n2nnc3cc(F)c(F)cc32)cc1
Activity (HeLa [7]): 41% | GI50 [8]: 1770 nM | TGI [8]: 7410 nM | CC50 [8, 32]: ≥ 36700 nM | Activity [9]: >=90% | IC50 (HeLa [10]): 3200 nM | GI50 [1]: 1480 nM | TGI [1]: 2940 nM | CC50 [1]: ≥ 5830 nM | Activity (A549): Active | inhibition (Sus scrofa [11]): Active | GI50 [3]: 391 nM | TGI [3]: ≥ 871 nM | CC50 [3]: > 100000 nM | Activity (Tubulin (Homo sapiens) [12]): Active | Activity (HeLa [13]): 10% | GI50 [4]: 360 nM | TGI [4]: ≥ 100000 nM | CC50 [4]: ≥ 7670 nM | GI50 [14]: 421 nM | TGI [14]: 1530 nM | CC50 [14, 32]: ≥ 5800 nM | Activity (HeLa [15]): 20% | Activity (HeLa [16]): 87% | Activity (Sus scrofa [17]): Active | GI50 [18]: ≤ 100 nM | TGI [18]: ≤ 1000 nM | CC50 [18, 32]: ≤ 1000 nM | GI50 [19]: 3320 nM | TGI [19]: 15600 nM | CC50 [19, 32]: 66200 nM | Activity (HT1197): Active | GI50 [5]: 291 nM | TGI [5]: 1120 nM | CC50 [5]: ≥ 6780 nM | Activity (HeLa [20]): 66% | Activity (A704): Active | Activity (HeLa [21]): 14% | Activity (HeLa [22]): 39% | Activity (HeLa [23]): 50% | Activity (U-251): >=90% | Activity (A498): Active | Activity (HeLa [24]): Active | Activity (HeLa [25]): 54% | Activity (HeLa [26]): 9% | Activity (HeLa [27]): 7% | GI50 [6]: 1160 nM | LC50 [6]: > 100000 nM | TGI [6]: ≥ 5390 nM | inhibition of growth (NCI-H522): 93% | Activity (HeLa [28]): 3% | GI50 [29]: 1470 nM | TGI [29]: ≥ 6080 nM | CC50 [29, 32]: ≥ 33800 nM | fold change (FC) (Tubulin (Homo sapiens) [30]): 3

COc1ccc(/C=C(\C#N)n2nnc3ccccc32)cc1
IC50 (CCRF-CEM [31]): 200 nM
